# According to ChEMBL document CHEMBL1148762, “Lysosome and HER3 (ErbB3) selective anticancer agent kahalalide F: semisynthetic modifications and antifungal lead-exploration studies” (J Med Chem, 2007):
# The source made the active and inactive calls. The rule behind the calls is not given here.
# Tests used:
# SK-OV-3 = assay: Cytotoxicity against human SK-OV3 cells; type: functional
# How it was run: (§1)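 NCI Developmental Therapeutics Program cell panel. GI50 is the concentration that reduces growth of treated cells to half that of untreated controls. TGI is the concentration that completely halts growth.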
# ACHN = assay: Cytotoxicity against human ACHN cells; type: functional; how it was run: as §1
# PC-3 = assay: Cytotoxicity against human PC3 cells; type: functional; how it was run: as §1
# Hs-578T = assay: Cytotoxicity against human HS578T cells; type: functional; how it was run: as §1
# Fusarium proliferatum [1] = assay: Antimicrobial activity against Fusarium proliferatum at 0.3 uM after 72 hrs by microtiter assay; type: functional
# How it was run: (§2)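 96-well microdilution broth assay with conidia (3 × 10^5 conidia/mL, harvested from 7-day PDA cultures and filtered) against F. oxysporum, F. proliferatum and F. solani at 0.3, 3 and 30 µM. Plates were held at 24 ± 1 °C under a 12 h photoperiod. Growth was read at 620 nm at 24, 48 and 72 h and reported as percent inhibition from mean absorbance with standard error.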
# Fusarium proliferatum [2] = assay: Antimicrobial activity against Fusarium proliferatum at 3 uM after 48 hrs by microtiter assay; type: functional; how it was run: as §2
# Fusarium proliferatum [3] = assay: Antimicrobial activity against Fusarium proliferatum at 3 uM after 72 hrs by microtiter assay; type: functional; how it was run: as §2
# Aspergillus fumigatus = assay: Antimicrobial activity against Aspergillus fumigatus ATCC 90906; type: functional, organism-based
# Cryptococcus neoformans = assay: Antimicrobial activity against Cryptococcus neoformans ATCC 90113; type: functional, organism-based
# Fusarium proliferatum [4] = assay: Antimicrobial activity against Fusarium proliferatum at 0.3 uM after 48 hrs by microtiter assay; type: functional; how it was run: as §2
# Escherichia coli = assay: Antimicrobial activity against Escherichia coli; type: functional, organism-based
# Staphylococcus aureus = assay: Antimicrobial activity against methicillin-resistant Staphylococcus aureus; type: functional, organism-based
# Candida albicans = assay: Antimicrobial activity against Candida albicans ATCC 90028; type: functional, organism-based
# [5] = tested on: Mycobacterium intracellulare; assay: Antimicrobial activity against Mycobacterium intracellular ATCC 23068; type: functional, organism-based
# Leishmania donovani = assay: Antiparasitic activity against Leishmania donovani; type: functional, organism-based
# [6] = tested on: Mycobacterium tuberculosis; assay: Antibacterial activity against Mycobacterium tuberculosis H37Rv at 16 ug/mL by micro plate alamar blue assay; type: functional
# How it was run: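 M. tuberculosis H37Rv ATCC 27294 grown in BACTEC 12B medium; microplate Alamar blue assay (MABA). Primary screen at a single concentration of 16 µg/mL, read as percent inhibition.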
# [7] = tested on: Mycobacterium tuberculosis; assay: Antibacterial activity against Mycobacterium tuberculosis H37Rv by micro plate alamar blue assay; type: functional
# Fusarium oxysporum [8] = assay: Antimicrobial activity against Fusarium oxysporum at 0.3 uM after 48 hrs by microtiter assay; type: functional; how it was run: as §2
# Fusarium oxysporum [9] = assay: Antimicrobial activity against Fusarium oxysporum at 0.3 uM after 72 hrs by microtiter assay; type: functional; how it was run: as §2
# Fusarium solani [10] = assay: Antimicrobial activity against Fusarium solani at 0.3 uM after 48 hrs by microtiter assay; type: functional; how it was run: as §2
# Fusarium solani [11] = assay: Antimicrobial activity against Fusarium solani at 0.3 uM after 72 hrs by microtiter assay; type: functional; how it was run: as §2
# Fusarium oxysporum [12] = assay: Antimicrobial activity against Fusarium oxysporum at 3 uM after 48 hrs by microtiter assay; type: functional; how it was run: as §2
# Fusarium oxysporum [13] = assay: Antimicrobial activity against Fusarium oxysporum at 3 uM after 72 hrs by microtiter assay; type: functional; how it was run: as §2
# Fusarium solani [14] = assay: Antimicrobial activity against Fusarium solani at 3 uM after 48 hrs by microtiter assay; type: functional; how it was run: as §2
# Fusarium solani [15] = assay: Antimicrobial activity against Fusarium solani at 3 uM after 72 hrs by microtiter assay; type: functional; how it was run: as §2
# Fusarium oxysporum [16] = assay: Antimicrobial activity against Fusarium oxysporum at 30 uM after 48 hrs by microtiter assay; type: functional; how it was run: as §2
# Fusarium oxysporum [17] = assay: Antimicrobial activity against Fusarium oxysporum at 30 uM after 72 hrs by microtiter assay; type: functional; how it was run: as §2
# Fusarium solani [18] = assay: Antimicrobial activity against Fusarium solani at 30 uM after 48 hrs by microtiter assay; type: functional; how it was run: as §2
# Fusarium solani [19] = assay: Antimicrobial activity against Fusarium solani at 30 uM after 72 hrs by microtiter assay; type: functional; how it was run: as §2
# A549 = assay: Cytotoxicity against human A549 cells; type: functional; how it was run: as §1
# NCI-H322M = assay: Cytotoxicity against human NCI-H322M cells; type: functional; how it was run: as §1
# RPMI-8226 = assay: Cytotoxicity against human RPMI8226 cells; type: functional; how it was run: as §1
# HCC 2998 = assay: Cytotoxicity against human HCC2998 cells; type: functional; how it was run: as §1
# HCT-15 = assay: Cytotoxicity against human HCT15 cells; type: functional; how it was run: as §1
# HT-29 = assay: Cytotoxicity against human HT29 cells; type: functional; how it was run: as §1
# KM12 = assay: Cytotoxicity against human KM12 cells; type: functional; how it was run: as §1
# SNB-75 = assay: Cytotoxicity against human SNB75 cells; type: functional; how it was run: as §1
# UACC-257 = assay: Cytotoxicity against human UACC257 cells; type: functional; how it was run: as §1
# Fusarium proliferatum [20] = assay: Antimicrobial activity against Fusarium proliferatum at 30 uM after 48 hrs by microtiter assay; type: functional; how it was run: as §2
# Fusarium proliferatum [21] = assay: Antimicrobial activity against Fusarium proliferatum at 30 uM after 72 hrs by microtiter assay; type: functional; how it was run: as §2
# Fusarium proliferatum [22] = assay: Fungicidal activity against Fusarium proliferatum at 30 uM after 72 hrs by microtiter plate assay; type: functional, organism-based
# How it was run: (§3)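 After 72 h of microtiter broth exposure at 30 µM, 20 µL from each well was plated onto compound-free potato dextrose agar and incubated 3 days at 28 °C. No regrowth was scored fungicidal; regrowth was scored fungistatic.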
# Fusarium solani [23] = assay: Fungicidal activity against Fusarium solani at 30 uM after 72 hrs by microtiter assay; type: functional, organism-based; how it was run: as §3
# Fusarium proliferatum [24] = assay: Antifungal activity against Fusarium proliferatum at 20 ug/mL after 3 days by fluorescence assay; type: functional, organism-based
# How it was run: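 Fusarium proliferatum conidia in potato dextrose broth in a tube with the coumarin (DEAC)-labelled probe at 20 µg/mL, held at 24 ± 1 °C. Hyphae and mycelia were viewed at 4, 8, 16, 24, 48 and 72 h by light and epifluorescence microscopy at 400× and 1000×. Conidia were first checked for autofluorescence.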
# Fusarium oxysporum [25] = assay: Fungicidal activity against Fusarium oxysporum at 30 uM after 72 hrs by microtiter plate assay; type: functional, organism-based; how it was run: as §3
smiles,measurement,setting,value
C/C=C1\NC(=O)[C@H](Cc2ccccc2)NC(=O)[C@@H](C(C)C)NC(=O)[C@@H]([C@H](C)CC)NC(=O)[C@H](NC(=O)[C@H](NC(=O)[C@H](CCCN)NC(=O)[C@H]2CCCN2C(=O)[C@H](NC(=O)[C@@H](NC(=O)[C@@H](NC(=O)[C@H](NC(=O)CCCC(C)C)C(C)C)[C@@H](C)O)C(C)C)C(C)C)[C@H](C)CC)[C@H](C)OC(=O)[C@H](C(C)C)NC1=O [KAHALALIDE F],GI50,SK-OV-3,191 nM
same,TGI,SK-OV-3,355 nM
same,GI50,ACHN,1660 nM
same,TGI,ACHN,3240 nM
same,GI50,PC-3,170 nM
same,TGI,PC-3,324 nM
same,GI50,Hs-578T,162 nM
same,TGI,Hs-578T,479 nM
same,inhibition at 0.3 µM,Fusarium proliferatum [1],0%
same,inhibition at 3 µM,Fusarium proliferatum [2],0%
same,inhibition at 3 µM,Fusarium proliferatum [3],0%
same,IC50,Aspergillus fumigatus,3210 nM
same,MFC,Aspergillus fumigatus,20 µM
same,MIC,Aspergillus fumigatus,10 µM
same,IC50,Cryptococcus neoformans,1530 nM
same,MFC,Cryptococcus neoformans,5 µM
same,MIC,Cryptococcus neoformans,5 µM
same,inhibition at 0.3 µM,Fusarium proliferatum [4],0%
same,Activity,Escherichia coli,inactive
same,Activity,Staphylococcus aureus,inactive
same,IC50,Candida albicans,3020 nM
same,MFC,Candida albicans,20 µM
same,MIC,Candida albicans,10 µM
same,IC50,[5],> 20000 nM
same,MBC,[5],> 20 µM
same,MIC,[5],> 20 µM
same,IC50,Leishmania donovani,17 µg/mL
same,IC90,Leishmania donovani,34 µg/mL
same,inhibition at 16 µg/mL,[6],67%
same,MIC,[7],> 16 µg/mL
same,inhibition at 0.3 µM,Fusarium oxysporum [8],0%
same,inhibition at 0.3 µM,Fusarium oxysporum [9],0%
same,inhibition at 0.3 µM,Fusarium solani [10],0%
same,inhibition at 0.3 µM,Fusarium solani [11],0%
same,inhibition at 3 µM,Fusarium oxysporum [12],0%
same,inhibition at 3 µM,Fusarium oxysporum [13],0%
same,inhibition at 3 µM,Fusarium solani [14],9.9%
same,inhibition at 3 µM,Fusarium solani [15],0%
same,inhibition at 30 µM,Fusarium oxysporum [16],100%
same,inhibition at 30 µM,Fusarium oxysporum [17],99.6%
same,inhibition at 30 µM,Fusarium solani [18],98.9%
same,inhibition at 30 µM,Fusarium solani [19],99.9%
same,GI50,A549,135 nM
same,TGI,A549,302 nM
same,GI50,NCI-H322M,191 nM
same,TGI,NCI-H322M,372 nM
same,GI50,RPMI-8226,1740 nM
same,TGI,RPMI-8226,6920 nM
same,GI50,HCC 2998,288 nM
same,TGI,HCC 2998,616 nM
same,GI50,HCT-15,269 nM
same,TGI,HCT-15,741 nM
same,GI50,HT-29,162 nM
same,TGI,HT-29,316 nM
same,GI50,KM12,182 nM
same,TGI,KM12,363 nM
same,GI50,SNB-75,224 nM
same,TGI,SNB-75,1900 nM
same,GI50,UACC-257,1020 nM
same,TGI,UACC-257,2820 nM
same,inhibition at 30 µM,Fusarium proliferatum [20],99.8%
same,inhibition at 30 µM,Fusarium proliferatum [21],100%
same,Activity,Fusarium proliferatum [22],Active
same,Activity,Fusarium solani [23],Active
same,Activity,Fusarium proliferatum [24],Active
same,Activity,Fusarium oxysporum [25],Active
